Laboratory results taken from ChEMBL document CHEMBL1152972, “Rearranged prenylated C6-C3 compounds and a highly oxygenated seco-prezizaane-type sesquiterpene from the stem bark of Illicium oligandrum” (2009).
Calls of active or inactive are those of the source. The calls are words filed in the database; no cut-off is given here.

Key:
[1] = test system: A549; assay: Cytotoxicity against human A549 cells; assay type: functional, cell-based
[2] = test system: A2780; assay: Cytotoxicity against human A2780 cells; assay type: functional, cell-based
[3] = test system: BGC-823; assay: Cytotoxicity against human BGC823 cells; assay type: functional, cell-based
[4] = Antiinflammatory activity in rat PMNC assessed as inhibition of platelet activating factor-induced beta-glucuronidase release at 10 uM treated 15 mins before PAF challenge; assay type: functional; set-up: scale not given: the % may be the effect or the level left
Procedure, shortened: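 Rat PMN suspension (2.5 × 10^6 cells/mL) preincubated with sample (stock 0.1 M in DMSO, diluted in RPMI-1640) 15 min at 37 °C, then cytochalasin B 5 min, then PAF; stopped on ice after 10 min. Supernatant incubated with phenolphthalein glucuronic acid in 0.1 M HOAc buffer pH 4.6, 37 °C, 18 h; NaOH added, A550 read; inhibitory ratio versus PAF and control wells; ginkgolide B reference.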

[5] = test system: HCT-8; assay: Cytotoxicity against human HCT8 cells; assay type: functional, cell-based
[6] = test system: Bel-7402; assay: Cytotoxicity against human Bel7402 cells; assay type: functional, cell-based

Structure (SMILES) | Activity [1] | Activity [2] | Activity [3] | Activity [4] [%] | Activity [5] | Activity [6]
C=CCC1=C[C@]2(O)C[C@H](C(C)(C)O)OC2=CC1=O | inactive | inactive | inactive | 4.8 | inactive | inactive
C=CC[C@@H]1C[C@]2(O)C[C@H](C(C)(C)O)OC2=CC1=O [ILLIFUNONE C] | inactive | inactive | inactive | -9.4 | inactive | inactive
C=CC[C@H]1C[C@]2(O)C[C@H](C(C)(C)O)OC2=CC1=O [ILLIFUNONE D] | inactive | inactive | inactive | 18 | inactive | inactive
C=CCC1=C[C@]2(O)C[C@@H](O)C(C)(C)[C@H](C1=O)C2=O [ILLIOLIGANONE A] | inactive | inactive | inactive | -7.7 | inactive | inactive
C=CC[C@@]12C=C(C[C@H](O)C(C)(C)O)C(=O)C=C1OCO2 [ILLIOLIGANONE B] | inactive | inactive | inactive | 33.8 | inactive | inactive
C=CC[C@]1(C[C@H](O)C(C)(C)O)C=C2OCOC2=CC1=O [ILLIOLIGANONE C] | inactive | inactive | inactive | 20.1 | inactive | inactive
C[C@@H]1CC[C@@]2(O)[C@]13C[C@@H](OC(=O)[C@@H]3O)[C@@]1(O)C(=O)OC[C@@]21C [NEOMAJUCIN] | inactive | inactive | inactive | 22.4 | inactive | inactive
CO[C@]12OC[C@@]3(C)[C@@]4(O)CC[C@@H](COC(=O)c5ccccc5)[C@]4(C[C@@H](O1)[C@@]3(O)CO)[C@H]2O [OLIGANDRIORTHOLACTONE] | inactive | inactive | inactive | 15.8 | inactive | inactive
